These results are taken from ChEMBL document CHEMBL3227997, “Nucleosides. 110. Synthesis and antiherpes virus activity of some 2'-fluoro-2'-deoxyarabinofuranosylpyrimidine nucleosides” (J Med Chem, 1979).

Data set [1] can be described thus: Cytotoxicity against mouse P815 cells assessed as growth inhibition after 96 hrs. The class given is cell-based. As to conditions: read-out: ID50. In outline:
(§1)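 Mouse leukemic lines grown in McCoy's medium with 15% fetal calf serum, starting at 40 000–60 000 cells/mL. Nucleoside added from a 50-fold concentrate; triplicate loosely capped tubes held at 37 °C in 5% CO2 for 96 h, controls reaching ~10^6 cells/mL. Cells counted electronically; percent growth inhibition calculated and the concentration for 50% inhibition reported.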

In data set [2] the test system is Human alphaherpesvirus 1. In words: Antiviral activity against HSV1 2931 infected in African green monkey Vero cells assessed as inhibition of virus replication at 1 ug/ml after 24 hrs relative to control. The class given is functional. The note with it: Human alphaherpesvirus 1, 2931, Vero. The gist of the method: (§2)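 Vero monolayers infected with HSV-1 strain 2931 at about 1 PFU/cell, adsorbed 2 h, then overlaid with maintenance medium containing drug. Supernatants harvested 24 h later and titered on Vero monolayers.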

Data set [3] relates to Human alphaherpesvirus 1. In words: Antiviral activity against HSV1 2931 infected in African green monkey Vero cells assessed as inhibition of virus replication at 10 ug/ml after 24 hrs relative to control. The class given is functional. As to conditions: Human alphaherpesvirus 1, 2931, Vero. In outline: as §2
For data set [4], the system named is Human alphaherpesvirus 1. Nature of the data set: Antiviral activity against HSV1 2931 infected in African green monkey Vero cells assessed as inhibition of virus replication at 100 ug/ml after 24 hrs relative to control. The note with it: Human alphaherpesvirus 1, 2931, Vero. The class given is functional. In outline: as §2
Data set [5] is described as follows: Cytotoxicity against mouse L5178Y cells assessed as growth inhibition after 96 hrs. The note with it: read-out: ID50. The class given is cell-based. In outline:
as §1

For data set [6], the system named is Human alphaherpesvirus 1. Nature of the data set: Antiviral activity against HSV1 2931 infected in African green monkey Vero cells assessed as inhibition of virus replication at 0.01 ug/ml after 24 hrs relative to control. As to conditions: Human alphaherpesvirus 1, 2931, Vero. The class given is functional. The gist of the method: as §2
Data set [7] concerns Human alphaherpesvirus 1. In words: Antiviral activity against HSV1 2931 infected in African green monkey Vero cells assessed as inhibition of virus replication at 0.1 ug/ml after 24 hrs relative to control. As to conditions: Human alphaherpesvirus 1, 2931, Vero. The class given is functional. The gist of the method:
as §2

In data set [8] the test system is Human alphaherpesvirus 1. Nature of the data set: Potency index, ratio of compound activity to vidarabine activity against HSV1 2931. The class given is functional.

Converted amounts (≈) assume the structure as drawn. Bounds are passed on as bounds.

For orientation: inhibition means how much of the control response was suppressed. For `Cc1cn([C@@H]2O[C@H](CO)[C@@H](O)[C@@H]2O)c(=O)[nH]c1=O`, the GI50 at 96 h in data set [1] was 13 µg/mL (≈ 50.3 µM); in data set [5], above 100 µg/mL. Moreover, in data set [2], the inhibition at 1 µg/mL was above 90%. In addition, the inhibition at 10 µg/mL in data set [3] amounted to 100%. The inhibition at 100 µg/mL in data set [4] turned out to be 100%. Further, in data set [6], the inhibition at 0.01 µg/mL was below 90%. For the same compound, the inhibition at 0.1 µg/mL in data set [7] was below 90%.
As for `Nc1nc(=O)n([C@@H]2O[C@H](CO)[C@@H](O)[C@@H]2F)cc1Br`, the figures for the GI50 at 96 h in data set [1] and in data set [5] were above 10 µg/mL and 10 µg/mL (≈ 30.9 µM), respectively. The inhibition at 1 µg/mL in data set [2] was above 99%. Besides, the inhibition at 10 µg/mL in data set [3] was found to be 100%. Further, the inhibition at 0.01 µg/mL in data set [6] was below 90%. Moreover, the inhibition at 0.1 µg/mL in data set [7] is above 90%.
For the compound `Nc1ccn([C@@H]2O[C@H](CO)[C@@H](O)[C@@H]2F)c(=O)n1`, the GI50 at 96 h in data set [1] and in data set [5] was 0.05 µg/mL (≈ 0.204 µM) each time. In data set [2], the inhibition at 1 µg/mL was above 90%. The inhibition at 10 µg/mL in data set [3] was above 99.9%. Besides, in data set [4], the inhibition at 100 µg/mL is above 100%. Also, the inhibition at 0.01 µg/mL in data set [6] was below 90%. Besides, the inhibition at 0.1 µg/mL in data set [7] was above 90%.
Consider `Nc1nc(=O)n([C@@H]2O[C@H](CO)[C@@H](O)[C@@H]2F)cc1F`, for which the GI50 at 96 h stood at 0.4 µg/mL (≈ 1.52 µM) in data set [1] and 0.5 µg/mL (≈ 1.9 µM) in data set [5]. The inhibition at 1 µg/mL in data set [2] was above 99%. Also, the inhibition at 10 µg/mL in data set [3] was above 99.9%. For the same compound, the inhibition at 0.01 µg/mL in data set [6] is below 90%. In data set [7], the inhibition at 0.1 µg/mL was above 90%.
With `Nc1nc(=O)n([C@@H]2O[C@H](CO)[C@@H](O)[C@@H]2F)cc1Cl`, the figures for the GI50 at 96 h in data set [1] and in data set [5] were 1 µg/mL (≈ 3.58 µM) and 1.4 µg/mL (≈ 5.01 µM), respectively. Besides, in data set [2], the inhibition at 1 µg/mL is below 90%. The inhibition at 10 µg/mL in data set [3] was above 99.9%. In data set [6], the inhibition at 0.01 µg/mL is below 90%. Further, the inhibition at 0.1 µg/mL in data set [7] is below 90%.
Consider `Cl.Nc1nc(=O)n([C@@H]2O[C@H](CO)[C@@H](O)[C@@H]2F)cc1I`, for which the GI50 at 96 h turned out to be 14 µg/mL in data set [1] and 48 µg/mL in data set [5]. The Ratio in data set [8] is on record as 1000. The inhibition at 1 µg/mL in data set [2] is above 100%. The inhibition at 10 µg/mL in data set [3] turned out to be 100%. Also, in data set [4], the inhibition at 100 µg/mL amounted to 100%. In addition, the inhibition at 0.01 µg/mL in data set [6] is above 90%. The inhibition at 0.1 µg/mL in data set [7] was above 99%.
Consider `O=c1ccn([C@@H]2O[C@H](CO)[C@@H](O)[C@@H]2F)c(=O)[nH]1`, for which the GI50 at 96 h in data set [1] and in data set [5] was above 10 µg/mL each time. Also, the inhibition at 1 µg/mL in data set [2] was above 99%. The inhibition at 10 µg/mL in data set [3] is above 99%. For the same compound, the inhibition at 0.01 µg/mL in data set [6] is below 90%. Besides, the inhibition at 0.1 µg/mL in data set [7] was below 90%.
As to `O=c1[nH]c(=O)n([C@@H]2O[C@H](CO)[C@@H](O)[C@@H]2F)cc1F`, the GI50 at 96 h turned out to be 0.7 µg/mL (≈ 2.65 µM) in data set [1] and 1 µg/mL (≈ 3.79 µM) in data set [5]. Further, the inhibition at 1 µg/mL in data set [2] was above 100%. In addition, the inhibition at 10 µg/mL in data set [3] turned out to be 100%. In data set [6], the inhibition at 0.01 µg/mL is below 90%. For the same compound, the inhibition at 0.1 µg/mL in data set [7] was above 99%.
As for `O=c1[nH]c(=O)n([C@@H]2O[C@H](CO)[C@@H](O)[C@@H]2F)cc1Cl`, the GI50 at 96 h stood at 3.4 µg/mL (≈ 12.1 µM) in data set [1] and 1.4 µg/mL (≈ 4.99 µM) in data set [5]. For the same compound, the inhibition at 1 µg/mL in data set [2] was below 90%. In addition, the inhibition at 10 µg/mL in data set [3] is above 100%. In addition, in data set [6], the inhibition at 0.01 µg/mL was below 90%. For the same compound, the inhibition at 0.1 µg/mL in data set [7] was below 90%.
As for `O=c1[nH]c(=O)n([C@@H]2O[C@H](CO)[C@@H](O)[C@@H]2F)cc1Br`, the figures for the GI50 at 96 h in data set [1] and in data set [5] were 1.6 µg/mL (≈ 4.92 µM) and 0.9 µg/mL (≈ 2.77 µM), respectively. Also, in data set [2], the inhibition at 1 µg/mL was above 99%. The inhibition at 10 µg/mL in data set [3] is above 100%. The inhibition at 0.01 µg/mL in data set [6] was below 90%. The inhibition at 0.1 µg/mL in data set [7] is below 90%.
Take `Nc1nc(=O)n([C@@H]2O[C@H](CO)[C@@H](O)[C@@H]2O)cc1I`: the GI50 at 96 h amounted to 0.08 µg/mL (≈ 0.217 µM) in data set [1] and 0.2 µg/mL (≈ 0.542 µM) in data set [5]. Also, the inhibition at 1 µg/mL in data set [2] was above 90%. Besides, the inhibition at 10 µg/mL in data set [3] is above 100%. Besides, the inhibition at 0.01 µg/mL in data set [6] is below 90%. For the same compound, the inhibition at 0.1 µg/mL in data set [7] is below 90%.
For `O=c1[nH]c(=O)n([C@@H]2O[C@H](CO)[C@@H](O)[C@@H]2O)cc1I`, the figures for the GI50 at 96 h in data set [1] and in data set [5] were 16 µg/mL (≈ 43.2 µM) and 30 µg/mL (≈ 81.1 µM), respectively. In data set [2], the inhibition at 1 µg/mL was below 90%. Further, the inhibition at 10 µg/mL in data set [3] is above 90%. The inhibition at 100 µg/mL in data set [4] is above 100%. In data set [6], the inhibition at 0.01 µg/mL was below 90%. Further, the inhibition at 0.1 µg/mL in data set [7] is below 90%.
Take `Cc1cn([C@@H]2O[C@H](CO)[C@@H](O)[C@@H]2F)c(=O)[nH]c1=O` [5-METHYL-2'-FLUOROARAURACIL]: the GI50 at 96 h in data set [1] came out at 1.9 µg/mL (≈ 7.3 µM); in data set [5] it was 1.6 µg/mL (≈ 6.15 µM). Moreover, in data set [2], the inhibition at 1 µg/mL is above 99.9%. Also, the inhibition at 10 µg/mL in data set [3] is 100%. For the same compound, the inhibition at 0.01 µg/mL in data set [6] is below 90%. Moreover, the inhibition at 0.1 µg/mL in data set [7] is above 90%.
On to `Nc1ccn([C@@H]2O[C@H](CO)[C@@H](O)[C@@H]2O)c(=O)n1` [CYTARABINE], for which the GI50 at 96 h in data set [1] and in data set [5] was 0.02 µg/mL (≈ 0.0822 µM) in each case. In data set [2], the inhibition at 1 µg/mL was above 90%. For the same compound, in data set [3], the inhibition at 10 µg/mL was above 100%. In addition, the inhibition at 100 µg/mL in data set [4] was above 100%. The inhibition at 0.01 µg/mL in data set [6] was below 90%. For the same compound, in data set [7], the inhibition at 0.1 µg/mL was below 90%.
For the compound `O=c1[nH]c(=O)n([C@@H]2O[C@H](CO)[C@@H](O)[C@@H]2F)cc1I` [FIALURIDINE], the values for the GI50 at 96 h in data set [1] and in data set [5] were 0.8 µg/mL (≈ 2.15 µM) and 0.9 µg/mL (≈ 2.42 µM), respectively. In addition, the inhibition at 1 µg/mL in data set [2] was above 99.9%. In addition, in data set [3], the inhibition at 10 µg/mL was above 100%. In addition, the inhibition at 0.01 µg/mL in data set [6] was below 90%. In data set [7], the inhibition at 0.1 µg/mL was above 90%.
As to `Nc1nc(=O)n([C@H]2C[C@H](O)[C@@H](CO)O2)cc1I` [IBACITABINE], the GI50 at 96 h in data set [1] and in data set [5] was above 100 µg/mL throughout. Also, in data set [2], the inhibition at 1 µg/mL was above 90%. Also, the inhibition at 10 µg/mL in data set [3] is above 99.9%. For the same compound, the inhibition at 0.01 µg/mL in data set [6] is below 90%. For the same compound, in data set [7], the inhibition at 0.1 µg/mL is below 90%.
With `O=c1[nH]c(=O)n([C@H]2C[C@H](O)[C@@H](CO)O2)cc1I` [IDOXURIDINE], the GI50 at 96 h in data set [1] worked out at 0.9 µg/mL (≈ 2.54 µM); in data set [5] it was 4.2 µg/mL (≈ 11.9 µM). In addition, the inhibition at 1 µg/mL in data set [2] is below 90%. Moreover, in data set [3], the inhibition at 10 µg/mL was above 90%. In data set [4], the inhibition at 100 µg/mL turned out to be 100%. Moreover, in data set [6], the inhibition at 0.01 µg/mL is below 90%. Moreover, the inhibition at 0.1 µg/mL in data set [7] is below 90%.
